This passage reports inhibition, EC50 and Papp results from ChEMBL document CHEMBL2440094, “Thiazolidinone-peptide hybrids as dengue virus protease inhibitors with antiviral activity in cell culture” (J Med Chem, 2013).

pEC50: −log10 of the molar value. Calls of active or inactive are those of the source. No cut-off for these calls is given here.

One data set concerns West Nile virus. The data set can be described thus: Inhibition of West Nile virus NS2B-NS3 protease expressed in Escherichia coli BL 21 (DE3) using Abz-Gly-Leu-Lys-Arg-Gly-Gly-3-(NO2)Tyr as substrate at 50 uM after 15 mins.
A further data set has as its system Dengue virus. The experiment in a line: Inhibition of Dengue virus NS2B-NS3 protease expressed in Escherichia coli BL 21 (DE3) using Abz-Nle-Lys-Arg-Arg-Ser-3-(NO2)Tyr as substrate at 50 uM after 15 mins.
In the next data set the test system is dengue virus type 2. The experiment in a line: Antiviral activity against Dengue virus 2 infected in human Huh-7 cells assessed as inhibition of viral replication after 48 hrs by luciferase reporter gene assay. The note with it: Huh-7, 48 h. In kind it is functional, organism-based. The essentials: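 Huh-7 cells seeded 5000/well, incubated overnight at 37 °C, then given compound (1.56–50 μM final, 2-fold series in DMEM with 10% FCS). Dengue 2 renilla luciferase reporter virus (MOI 10) added 4 h later. After 48 h at 37 °C, cells lysed and renilla luminescence read with coelenterazine. At least four wells per concentration, expressed relative to DMSO control. EC50 by nonlinear regression.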
A general note: Reporter assays use an easily measured gene product as a stand-in for the process of interest.

The nature of data set [1]: Permeability of the compound by PAMPA. In kind it is ADME. The note with it: read-out: permeability. Summed up: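 PAMPA with precoated trilayer lipid/oil/lipid membranes, donor wells holding 200 μM compound in PBS pH 7.4 (2% DMSO final), in triplicate. Incubated 5 h at room temperature. Donor and acceptor concentrations determined by UV plate reader or HPLC-UV against calibration curves. Pe and mass retention R calculated.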
In general terms: The PAMPA barrier holds no transporters, so it reflects passive diffusion.

Data set [2] addresses Prothrombin (Homo sapiens) (UniProt P00734). The experiment in a line: Inhibition of thrombin (unknown origin) using Boc-Val-Pro-Arg-AMC as substrate at 25 uM after 10 mins by continuous fluorimetric assay. The essentials:
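Thrombin (10 nM) preincubated 15 min with inhibitor (25 μM final) in 50 mM Tris-HCl pH 7.5, 150 mM NaCl, 0.05% Tween 20. Boc-Val-Pro-Arg-AMC then added to 50 μM (Km 16 μM). Fluorescence (ex 355 nm, em 460 nm) followed for 10 min as slope. Triplicate; percent inhibition versus no-inhibitor control.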

What is called inhibition is the drop in the measured response relative to a control, in per cent. The pEC50 is the negative decadic logarithm of the EC50, by convention in mol/L. With `CCCC[C@H](NC(=O)[C@H](CCCCN)NC(=O)[C@H](CCCNC(=N)N)NC(=O)c1ccc(/C=C2\SC(=S)N(c3ccc(Cl)cc3)C2=O)cc1)C(N)=O`, the results for the inhibition (with West Nile virus; in the data set on Dengue virus; in data set [2]) were 53.6%, 96.7% and 11.1%, respectively. The pEC50 in the data set with dengue virus type 2 was 4.45. The Papp in data set [1] was determined as 1.02 ×10⁻⁶ cm/s.

On to `CCCC[C@H](NC(=O)[C@H](CCCCN)NC(=O)[C@H](CCCNC(=N)N)NC(=O)c1ccc(/C=C2\SC(=O)N(CCO)C2=O)cc1)C(N)=O`, for which the inhibition in the data set with West Nile virus worked out at 26.5%; with Dengue virus it was 95.9%; in data set [2] it was 11.8%. For the same compound, in the data set with dengue virus type 2, the negative-log EC50 (pEC50) was below 4.30.

For `N=C(N)NCCC[C@H](NC(=O)c1ccc(/C=C2\SC(=O)N(Cc3ccccc3)C2=O)cc1)C(=O)N[C@@H](CCCCN)C(N)=O`, the inhibition in the data set on West Nile virus is 76.2%; in the data set with Dengue virus it was 83.1%. The inhibition result in data set [2] was “inactive”.

For the compound `CCCC[C@H](NC(=O)[C@H](CCCCN)NC(=O)[C@H](CCCNC(=N)N)NC(=O)c1ccc(/C=C2\SC(=S)N(CC3CCCO3)C2=O)cc1)C(N)=O` (stereo not given in full), the inhibition with West Nile virus was found to be 53.4%; in the data set on Dengue virus, 93.3%; in data set [2], 13.3%.

With `CCCC[C@H](NC(=O)[C@H](CCCCN)NC(=O)[C@H](CCCNC(=N)N)NC(=O)c1ccc(/C=C2\SC(=S)N(c3ccccc3)C2=O)cc1)C(N)=O`, the inhibition with West Nile virus came to 37.8%; with Dengue virus it was 90%; in data set [2] it was 14.2%.

Consider `CCCC[C@H](NC(=O)[C@H](CCCCN)NC(=O)[C@H](CCCNC(=N)N)NC(=O)c1ccc(/C=C2\SC(=S)N(C(C)C)C2=O)cc1)C(N)=O`, for which the figures for the inhibition (in the data set on West Nile virus; in the data set with Dengue virus; in data set [2]) were 63.7%, 94.4% and 12%, respectively.

Turning to `CCCC[C@H](NC(=O)[C@H](CCCC)NC(=O)[C@H](CCCNC(=N)N)NC(=O)c1ccc(/C=C2\SC(=O)N(Cc3ccccc3)C2=O)cc1)C(N)=O`, the values for the inhibition (in the data set on West Nile virus; with Dengue virus; in data set [2]) were 88.3%, 81.4% and 8.3%, respectively.

For the compound `CCCC[C@H](NC(=O)[C@H](CCCCN)NC(=O)[C@H](CCCNC(=N)N)NC(=O)c1ccc(/C=C2\SC(=S)N(CCC)C2=O)cc1)C(N)=O`, the figures for the inhibition (in the data set with West Nile virus; in the data set on Dengue virus; in data set [2]) were 52.7%, 94.2% and 11%, respectively.

With `CCCC[C@H](NC(=O)[C@H](CCCNC(=N)N)NC(=O)[C@H](CCCCN)NC(=O)c1ccc(/C=C2\SC(=O)N(Cc3ccccc3)C2=O)cc1)C(N)=O`, the results for the inhibition (with West Nile virus; in the data set with Dengue virus; in data set [2]) were 60.9%, 72.1% and 10.2%, respectively.

On to `CCCC[C@H](NC(=O)[C@H](CCCCN)NC(=O)[C@H](CCCCN)NC(=O)c1ccc(/C=C2\SC(=O)N(Cc3ccccc3)C2=O)cc1)C(N)=O`, for which the inhibition in the data set with West Nile virus was 36.9%; in the data set with Dengue virus, 83%; in data set [2], 16.7%.

`CCCC[C@H](NC(=O)[C@H](CCCCN)NC(=O)[C@H](CCCNC(=N)N)NC(=O)c1ccc(/C=C2\SC(=S)N(CCO)C2=O)cc1)C(N)=O`: the inhibition in the data set with West Nile virus stood at 28.4%; in the data set on Dengue virus, 90.3%; in data set [2], 12.9%. Besides, in the data set with dengue virus type 2, the pEC50 is below 4.30.

As to `CCCC[C@H](NC(=O)[C@H](CCCCN)NC(=O)[C@H](CCCNC(=N)N)NC(=O)c1ccc(/C=C2\SC(=S)N(CC)C2=O)cc1)C(N)=O`, the inhibition with West Nile virus amounted to 45.4%; with Dengue virus, 93.4%; in data set [2] it was 13.6%.

For the compound `CCCC[C@H](NC(=O)[C@H](CCCCN)NC(=O)[C@H](CCCNC(=N)N)NC(=O)c1ccc(/C=C2\SC(=S)N(C3CC3)C2=O)cc1)C(N)=O`, the inhibition in the data set on West Nile virus came out at 46.4%; with Dengue virus, 94.6%; in data set [2] it was 6.3%.

Regarding `O=C(O)c1ccc(/C=C2\SC(=O)N(Cc3ccccc3)C2=O)cc1`, the inhibition came out at 22.1% in the data set with West Nile virus, 30.7% in the data set on Dengue virus and 12.2% in data set [2].

Turning to `CCCC[C@H](NC(=O)[C@H](CCCCN)NC(=O)[C@H](CCCNC(=N)N)NC(=O)CN1C(=O)/C(=C/c2ccc(OC)c(OC)c2)SC1=S)C(N)=O`, the inhibition in the data set on West Nile virus is 30.2%; in the data set with Dengue virus, 46.5%; in data set [2] it was 13.8%.

As for `CCCC[C@H](NC(=O)[C@H](CCCCN)NC(=O)[C@H](CCCNC(=N)N)NC(=O)c1ccc(/C=C2\SC(=S)N(c3ccc(F)cc3)C2=O)cc1)C(N)=O`, the inhibition with West Nile virus worked out at 35.5%; with Dengue virus it was 89.7%; in data set [2], 6.5%.

As for `CCCC[C@H](NC(=O)c1ccc(/C=C2\SC(=O)N(Cc3ccccc3)C2=O)cc1)C(=O)N[C@@H](CCCCN)C(=O)N[C@@H](CCCNC(=N)N)C(N)=O`, the figures for the inhibition (with West Nile virus; in the data set with Dengue virus; in data set [2]) were 60.3%, 66.8% and 6.3%, respectively.

Take `CCCC[C@@H](NC(=O)[C@@H](CCCCN)NC(=O)[C@@H](CCCNC(=N)N)NC(=O)c1ccc(/C=C2\SC(=O)N(Cc3ccccc3)C2=O)cc1)C(N)=O`: the inhibition with West Nile virus worked out at 47.5%; in the data set on Dengue virus, 73.9%; in data set [2], 11.1%. For the same compound, the Papp in data set [1] was found to be 0.29 ×10⁻⁶ cm/s.

For `CCCC[C@H](NC(=O)[C@H](CCCCN)NC(=O)[C@H](CCCNC(=N)N)NC(=O)c1ccc(/C=C2\SC(=S)N(CCOC(C)=O)C2=O)cc1)C(N)=O`, the figures for the inhibition (with West Nile virus; in the data set on Dengue virus; in data set [2]) were 22.4%, 89.3% and 22.8%, respectively.

On to `CCCC[C@H](NC(=O)[C@H](CCCCN)NC(=O)[C@H](CCCNC(=N)N)NC(=O)[C@H](Cc1ccccc1)N1C(=O)/C(=C/c2ccc(OC)c(OC)c2)SC1=S)C(N)=O`, for which the inhibition in the data set with West Nile virus came to 25%; in the data set with Dengue virus, 60.8%; in data set [2], 18.9%. Besides, the pEC50 in the data set on dengue virus type 2 was below 4.30.

Take `CCCC[C@H](NC(=O)[C@H](CCCCN)NC(=O)[C@H](CCCNC(=N)N)NC(=O)c1ccc(/C=C2\NC(=S)N(c3ccccc3)C2=O)cc1)C(N)=O`: the results for the inhibition (with West Nile virus; in the data set on Dengue virus; in data set [2]) were 44.1%, 85.2% and 18%, respectively.

Turning to `CCCC[C@H](NC(=O)[C@H](CCCCN)NC(=O)[C@H](CCCNC(=N)N)NC(=O)c1cccc(/C=C2\SC(=S)NC2=O)c1)C(N)=O`, the inhibition came out at 34.6% in the data set with West Nile virus, 75.2% in the data set with Dengue virus and 17.6% in data set [2]. Besides, the pEC50 with dengue virus type 2 was below 4.30.

`CCCC[C@H](NC(=O)[C@H](CCCCN)NC(=O)[C@H](CCCNC(=N)N)NC(=O)CC1SC(=S)N(Cc2ccc(OC)cc2)C1=O)C(N)=O` (stereo not given in full): the inhibition result in the data set on West Nile virus is “inactive”. For the same compound, the inhibition with Dengue virus turned out to be 23%; in data set [2], 76.8%. For the same compound, the pEC50 in the data set on dengue virus type 2 was 4.52.

With `CCCC[C@H](NC(=O)[C@H](CCCCN)NC(=O)[C@H](CCCNC(=N)N)NC(=O)c1ccc(/C=C2\NC(=S)N(Cc3ccccc3)C2=O)cc1)C(N)=O`, the inhibition in the data set on West Nile virus amounted to 29.2%; in the data set with Dengue virus, 83.5%; in data set [2] it was 11.4%.

On to `C=CCN1C(=O)S/C(=C\c2ccc(C(=O)N[C@@H](CCCNC(=N)N)C(=O)N[C@@H](CCCCN)C(=O)N[C@@H](CCCC)C(N)=O)cc2)C1=O`, for which the inhibition in the data set on West Nile virus amounted to 33.2%; with Dengue virus, 93.2%; in data set [2], 12.5%.

Regarding `CCCC[C@H](NC(=O)[C@H](CCCCN)NC(=O)[C@H](CCCNC(=N)N)NC(=O)c1ccc(/C=C2\SC(=O)N(C(C)C)C2=O)cc1)C(N)=O`, the inhibition in the data set on West Nile virus is 30.9%; in the data set on Dengue virus it was 95.8%; in data set [2], 10.6%.

In the case of `CCCC[C@H](NC(=O)[C@H](CCCCN)NC(=O)[C@H](CCCNC(=N)N)NC(=O)c1ccc(/C=C2\SC(=O)N(CC)C2=O)cc1)C(N)=O`, the inhibition was 48.5% with West Nile virus, 96.5% in the data set on Dengue virus and 19% in data set [2].

Regarding `CCCC[C@H](NC(=O)[C@H](CCCCN)NC(=O)[C@H](CCCNC(=N)N)NC(=O)c1ccc(/C=C2\SC(=S)N(c3ccc(C)cc3)C2=O)cc1)C(N)=O`, the values for the inhibition (with West Nile virus; with Dengue virus; in data set [2]) were 50.9%, 95% and 10.2%, respectively.

Turning to `CCCC[C@H](NC(=O)[C@H](CCCCN)NC(=O)[C@H](CCCNC(=N)N)NC(=O)c1ccc(/C=C2\SC(=O)N(CCC)C2=O)cc1)C(N)=O`, the inhibition in the data set on West Nile virus came out at 33.6%; with Dengue virus, 94.5%. In data set [2], the inhibition result is “inactive”.

Consider `CCCC[C@H](NC(=O)[C@H](CCCNC(=N)N)NC(=O)[C@H](CCCNC(=N)N)NC(=O)c1ccc(/C=C2\SC(=O)N(Cc3ccccc3)C2=O)cc1)C(N)=O`, for which the inhibition was determined as 74% with West Nile virus, 92.7% in the data set with Dengue virus and 13.7% in data set [2].

With `N=C(N)NCCC[C@H](NC(=O)c1ccc(/C=C2\SC(=O)N(Cc3ccccc3)C2=O)cc1)C(N)=O`, the results for the inhibition (in the data set with West Nile virus; in the data set on Dengue virus; in data set [2]) were 16.9%, 32.4% and 13.2%, respectively.

Regarding `CCCC[C@H](NC(=O)[C@H](CCCCN)NC(=O)[C@H](CCCNC(=N)N)NC(=O)c1ccc(/C=C2\SC(=O)N(c3ccc(C)cc3)C2=O)cc1)C(N)=O`, the inhibition with West Nile virus turned out to be 42.4%; in the data set with Dengue virus, 93.8%; in data set [2] it was 13.8%. In addition, in data set [1], the Papp came out at 0.66 ×10⁻⁶ cm/s.
